# CHOP UPR activ: activators of apoptotic CHOP UPR arm, primary screen, cell-based, CHO-CHOP luciferase reporter, luminescence, uHTS. UPR activation; percent of tunicamycin response over DMSO baseline. activation, % at 10 µM. hit rate 0.34% among 330,000;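 active = at 10 µM dose, activation of 40% or more, normalized to positive control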
#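 Dosing – one dose, 10 µM in 0.5% DMSO · System – CHO-CHOP cells, stable luciferase reporter of PERK-eIF2a-CHOP signalling · Input – 500 cells/well · Control set – tunicamycin 10 µg/mL final as positive, DMSO-only wells as negative · Timing – 6 h compound treatment, 37 °C · Measure – % activation vs tunicamycin · Technique – luminescence read with Steady-Glo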
# Cardio protect: cardioprotection against H2O2-induced cell death, primary screen, uHTS, H9c2 cells, ATPLite luminescence; H9c2 cardiomyocytes, H2O2 injury protection, 2 h; protection from H2O2 cell death, % at 20 µM; hit rate 0.63% among 360,000;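 active = compounds giving at least 50% protection of heart cells from peroxide-induced death in the single-dose screen, raw or plate-pattern-corrected value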
# hiPSC survival: enhancers of single-cell hiPSC survival, primary screen, ATPlite luminescence; 100% = ROCK inhibitor wells, 0% = DMSO; survival enhancement, % at 20 µM; hit rate 0.044% among 360,000; AID 602274, 2012; in the data active = survival enhancement above about 18%;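 note: cells exposed to compounds for 16 hours before the ATP read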
# CHOP inh: inhibitors of CHOP promoter induction, primary screen, cell-based, unfolded protein response, luciferase reporter; CHO-K1 CHOP-promoter luciferase, tunicamycin-induced, 15-18 h; inhibition, % at 10 µM; hit rate 3.8% among 220,000; AID 2732, 2010;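 active = compounds that reduced the stress-induced luciferase reporter signal by more than about 70% of percent inhibition, limit read from the data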
# UPR XBP1 act: activators of adaptive XBP1 UPR arm, primary screen, cell-based, CHO-XBP1 luciferase reporter, luminescence, uHTS; AID 463104, 2010; IRE1-XBP1 UPR activation; percent of tunicamycin response, DMSO as zero; activation, % at 20 µM; hit rate 0.33% among 330,000;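 active = versus positive control, 20 µM dose yields 30% or more activation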
#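 Material: CHO cell line with stable XBP1 luciferase reporter; buffer or medium: F12 medium containing 10% fetal bovine serum; compound: single point, 20 µM final compound, 1% DMSO; incubation: 6 h treatment, 37 °C; measured by: glow luminescence from Steady-Glo reagent; evaluation: activation, % of tunicamycin; control set: tunicamycin high, DMSO low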
# Hits are given with their value; 0 = inactive; - = no result given. This excerpt belongs to a sample that is enriched for hits.
SMILES,CHOP UPR activ,Cardio protect,hiPSC survival,CHOP inh,UPR XBP1 act
CCCc1nc2c(=O)n(C)c(=O)nc-2n(C)n1,-,0,0,104.4,-
CC(=O)c1ccc(NC(=O)CN2C(=O)/C(=C/C=C/c3ccccc3)SC2=S)cc1,0,0,0,74,0
O=C(Nc1ccc(N2CCN(C(=O)c3ccco3)CC2)c(Cl)c1)c1cc2ccccc2o1,0,0,0,-,0
Cc1cc(Cl)c2c(c1)[C@]1(C(=O)N2)[C@@H]2C(=O)N(Cc3ccccc3)C(=O)[C@@H]2[C@@H]2CCCN21,0,0,0,71,0
Cn1c(N)c(C(=O)COC(=O)CCOc2ccc(C(C)(C)C)cc2)c(=O)n(C)c1=O,0,0,0,71.0,0
Cc1ccc2c(c1)Oc1ccc(NC(=O)CCl)cc1C(=O)N2,0,0,0,107,0
CN(CC1COc2ccccc2O1)C(=O)c1cccc(S(=O)(=O)N2CCCC2)c1 (stereo not given),0,0,0,-,0
CC(=NNC(=S)N1CC2CCC(CC2)C1)c1ccncn1,-,0,0,-,-
CC1=C(C(=O)N(C)C)CC(CC(=O)NCCCN(C)C)C(=O)N1CCCN1CCCC1=O (stereo not given),-,0,0,-,-
C(=C\c1ccccc1)/CN1CCN(C(c2cccc3ccccc23)c2nnnn2C2CCCC2)CC1 (stereo not given),-,0,0,-,-
O=C(N/N=C/c1ccncc1)c1ccc(COc2cccc3cccnc23)cc1,0,64,0,0,0
CCCCOC(=O)C(C#N)c1nc2ccccc2nc1N1CCOCC1 (stereo not given),0,0,0,0,0
O=C(Cn1[nH]c(=O)c2ccccc2c1=O)N1CC=C(c2ccccc2)CC1,0,48,0,0,0
CC(C)[C@H](NC(=O)c1ccccc1F)C(=O)OCC(=O)NC1CC1,0,0,0,-,0
O=C(/C=C/c1ccccc1Cl)c1ccccc(=O)c1O,-,69.9,0,0,-
CCOC(=O)C1CCN(c2nc(C)nc3c2oc2ccccc23)CC1,0,0,0,74.7,0
O=C(/C=C/c1ccc(F)cc1)NC(=S)NNC(=O)c1cnccn1,0,52.4,0,0,0
CCOC1CCCc2oc(-c3ccc(N(C)C)cc3)c(C(=O)OC)c21 (stereo not given),-,-,0,-,-
CCOC(=O)c1c(C)n(C)c2cc(-c3ccc(C)cc3)c(O)cc12,0,0,0,81,0
CCOC(=O)c1c(-c2ccc(-c3ccccc3)cc2)csc1NC(=O)C1C2CCC(O2)C1C(=O)O (stereo not given),0,0,0,87.6,0
CCOc1ccccc1N/C=C/C(=O)C(C)(C)C,0,0,0,74,0
CCN(CC)CCCNc1nc2cc(OC)c(OC)cc2c2nc(-c3cccnc3)nn12,0,0,0,0,0
Cc1cccc(C)c1NC(=O)C1c2ccccc2OCC(=O)N1C1CC1 (stereo not given),-,-,0,-,-
COc1cccc(C(=O)N2CCC[C@H]2C(=O)N2CCC[C@H]2C(=O)N[C@@H](C)c2ccccc2)c1,-,-,0,-,-
COc1ccccc1-c1cc(NC(C)=O)c2ncc(-c3cccc(C(C)=O)c3)n2c1,-,52.3,0,-,-
SMILES,CHOP UPR activ,Cardio protect,hiPSC survival,CHOP inh,UPR XBP1 act
CC(/C=C(\NC(=O)c1ccccc1)C(=O)N=Nc1c(O)[nH]c2ccc(C)cc12)=C\c1ccccc1,0,61.5,0,0,0
CC(CC(=O)c1ccc(F)cc1)N1CCN(c2ccccc2)CC1 (stereo not given),-,0,0,-,-
O=C(/C=C/c1ccccc1Cl)c1ccc(O)cc1,0,0,0,0,0
CCCCc1ccc(NC(=O)COc2ccc(C(=O)Nc3ccccc3OCC)cc2)cc1,0,0,0,82,0
NC(=O)N=Nc1c2[nH]c3ccccc3nc-2c2ccccc12,0,59.6,0,0,0
COc1ccc(NC(=O)CN(C)C(=O)Cc2n[nH]c(=O)c3ccccc23)cc1,0,61.3,0,-,0
CCCn1cnc2scc(-c3ccc(C)cc3)c2c1=O,0,0,0,0,0
COc1ccc(C(=O)Nc2cc3c(cc2OC)CCCC3)cc1Br,0,0,0,82.3,0
Cc1ccc(/C=C/C(=O)c2ccccc(=O)c2O)c(C)c1,0,0,0,76.6,0
C/C(=N\NC(=O)COc1ccc(C(C)(C)C)cc1)c1ccc(OC(F)F)cc1,0,0,0,93.7,0
CC1CCC(C(C)C)C(OC(=O)COC(=O)c2cccn2C)C1 (stereo not given),0,0,0,0,0
CC1=CC(C)(C)N2C(=O)C3(NCCc4c3[nH]c3ccccc43)c3cc(C)cc1c32 (stereo not given),0,0,0,0,0
Cc1cc(Cl)ccc1OC(C)C(=O)Nc1ccc([N+](=O)[O-])cn1 (stereo not given),0,0,0,75,0
Nc1c(Cl)cc(C(=O)NC2CC2)cc1Cl,-,0,0,-,-
COc1ccc(-c2cc3c(nn2)-c2ccccc2C3=O)cc1,0,0,0,78,0
OCCCCCCNc1ccc(CCO)cc1,-,0,0,-,-
O=C(NCC(F)(F)F)c1csc([C@@H]2O[C@H](CO)[C@H](O)[C@H](O)[C@H]2O)n1,-,0,0,-,-
O=C(Nc1ccc(Cl)c(Cl)c1)N(Cc1cccnc1)Cc1ccco1,0,0,0,0,0
Cc1ccc(C(=O)N(C)Cc2nc3ccccc3c(=O)[nH]2)cc1NC(=O)c1ccco1,0,0,0,-,0
CC(C)(CC(=O)N1CCN(c2ccc(Cl)cc2)CC1)CC1=NS(=O)(=O)c2ccccc2N1,0,0,0,71,0
COCCC(=O)N1CCOCC1c1cc(C(=O)NCc2ccccc2)no1 (stereo not given),-,0,0,-,-
CC(=O)c1ccccc1OCC(O)CN1CCN(C(c2ccccc2)c2ccccc2)CC1 (stereo not given),0,0,0,75,0
COc1ccc(-c2cc(-c3c(O)c(OC)c4occc4c3OC)[nH]n2)cc1,0,0,0,86,0
Cc1ccccc1NC1=CC(=O)CC(C)(C)C1,0,0,0,0,0
C#CC(N)CCC(=O)O (stereo not given),-,-,-,0,-
SMILES,CHOP UPR activ,Cardio protect,hiPSC survival,CHOP inh,UPR XBP1 act
Cc1cc(C(=O)COC(=O)c2cccnc2Cl)c(C)n1CC1CCCO1 (stereo not given),0,0,0,79.8,0
c1ccc2c3c([nH]c2c1)-c1[nH]ncc1CC3,0,0,0,71,0
O=C(COc1ccccc1[N+](=O)[O-])Nc1ccc(N2CCN(C(=O)c3cccs3)CC2)cc1,0,65.9,0,0,0
O=C(c1ccccc1NS(=O)(=O)c1ccc([N+](=O)[O-])cc1[N+](=O)[O-])N1O[C@@H]2C=C[C@H]1C2,0,0,0,-,0
O=C(Nc1ccc(S(=O)(=O)N2CCCCC2)cc1)c1ccc(CN2CCc3ccccc3C2)cc1,0,0,0,79.9,0
CCN1C(=O)C(CC(=O)Nc2ccc(Br)cc2)N(CCCc2ccccc2)C1=S (stereo not given),0,0,0,89,0
CC1CCCC(C)N1/N=C/C=C/c1ccccc1[N+](=O)[O-] (stereo not given),0,0,0,70.7,0

# Compound activity from PubChem BioAssay.
